# Measurements as given in ChEMBL document CHEMBL1649319, “In vitro antifungal activities of isavuconazole and comparators against rare yeast pathogens” (2010).
# Assays:
# Assay type in all cases: functional
# [1] = system: Cutaneotrichosporon mucoides; experiment: Antifungal activity against Trichosporon mucoides after 48 hrs by Etest
# Summary of the method: (§1)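 Etest on 2% glucose-RPMI agar. Yeast suspensions were swabbed across the plates and strips applied, then incubated at 35°C for 48 h. MIC was the lowest concentration where the elliptical inhibition zone border met the strip scale. Each reading was raised to the next 2-fold dilution on the CLSI scale and converted to log2. Isolates were revived from −70°C stocks on potato dextrose or Sabouraud agar.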
# [2] = system: Rhodotorula mucilaginosa; experiment: Antifungal activity against Rhodotorula mucilaginosa after 7 days by Etest; settings: 168 h
# [3] = system: Magnusiomyces capitatus; experiment: Antifungal activity against Dipodascus capitatus after 4 days by Etest; settings: 96 h
# [4] = system: Trichosporon asahii; experiment: Antifungal activity against Trichosporon asahii after 48 hrs by broth microdilution method
# Summary of the method: (§2)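 CLSI M27-A3 broth microdilution. Isolates were identified by ITS1-5.8S-ITS2 sequencing, kept at −70°C in sterile water, and revived on potato dextrose or Sabouraud agar. Drug ranges in wells were 0.015–16 or 0.125–128 μg/ml, depending on the agent. Plates were incubated at 35°C and MICs read visually at 48 h. QC strains were C. krusei ATCC 6258 and C. parapsilosis ATCC 22019.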
# [5] = Antifungal activity against Trichosporon domesticum after 48 hrs by Etest; settings: Apiotrichum domesticum; summary of the method: as §1
# [6] = system: Trichosporon inkin; experiment: Antifungal activity against Trichosporon inkin after 48 hrs by Etest; summary of the method: as §1
# [7] = system: Trichosporon inkin; experiment: Antifungal activity against Trichosporon inkin after 48 hrs by broth microdilution method; summary of the method: as §2
# [8] = system: Cutaneotrichosporon mucoides; experiment: Antifungal activity against Trichosporon mucoides after 48 hrs by broth microdilution method; summary of the method: as §2
# [9] = system: Trichosporon; experiment: Antifungal activity against Trichosporon sp. after 3 days by broth microdilution method; settings: 72 h
# [10] = Antifungal activity against Trichosporon jirovecii after 48 hrs by Etest; settings: Cutaneotrichosporon jirovecii; summary of the method: as §1
# [11] = system: Saccharomyces cerevisiae; experiment: Antifungal activity against Saccharomyces cerevisiae after 48 hrs by broth microdilution method; summary of the method: as §2
# [12] = system: Cutaneotrichosporon mucoides; experiment: Antifungal activity against Trichosporon mucoides assessed as percent susceptible isolates after 48 hrs by broth microdilution method
# Summary of the method: (§3)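 Broth microdilution MICs (CLSI, 35°C, visual read at 48 h) were sorted into categories using CLSI M27-A3 triazole breakpoints. Susceptible was ≤1 or ≤8 μg/ml, SDD was 2 or 16–32 μg/ml, and resistant was ≥4 or ≥64 μg/ml, depending on the agent. Each category is the percentage of isolates falling in it.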
# [13] = system: Magnusiomyces capitatus; experiment: Antifungal activity against Dipodascus capitatus after 3 days by broth microdilution method; settings: 72 h
# [14] = system: Magnusiomyces capitatus; experiment: Antifungal activity against Dipodascus capitatus after 48 hrs by Etest; summary of the method: as §1
# [15] = system: Rhodotorula mucilaginosa; experiment: Antifungal activity against Rhodotorula mucilaginosa after 48 hrs by Etest; summary of the method: as §1
# [16] = Antifungal activity against Trichosporon jirovecii after 48 hrs by broth microdilution method; settings: Cutaneotrichosporon jirovecii; summary of the method: as §2
# [17] = system: Trichosporon asahii; experiment: Antifungal activity against Trichosporon asahii after 48 hrs by Etest; summary of the method: as §1
# [18] = system: Magnusiomyces capitatus; experiment: Antifungal activity against Dipodascus capitatus after 48 hrs by broth microdilution method; summary of the method: as §2
# [19] = system: Cutaneotrichosporon mucoides; experiment: Antifungal activity against Trichosporon mucoides assessed as percent susceptible/dose-dependent isolates after 48 hrs by broth microdilution method; summary of the method: as §3
# [20] = system: Saccharomyces cerevisiae; experiment: Antifungal activity against Saccharomyces cerevisiae after 48 hrs by Etest; summary of the method: as §1
# [21] = system: Rhodotorula mucilaginosa; experiment: Antifungal activity against Rhodotorula mucilaginosa after 7 days by broth microdilution method; settings: 168 h
# [22] = system: Trichosporon; experiment: Antifungal activity against Trichosporon sp. after 4 days by Etest; settings: 96 h
# [23] = system: Saccharomyces cerevisiae; experiment: Antifungal activity against Saccharomyces cerevisiae after 5 days by broth microdilution method; settings: 120 h
# [24] = system: Rhodotorula mucilaginosa; experiment: Antifungal activity against Rhodotorula mucilaginosa after 48 hrs by broth microdilution method; summary of the method: as §2
# [25] = Antifungal activity against Trichosporon domesticum after 48 hrs by broth microdilution method; settings: Apiotrichum domesticum; summary of the method: as §2
compound,measurement,setting,value
C[C@@H](c1nc(-c2ccc(C#N)cc2)cs1)[C@](O)(Cn1cncn1)c1cc(F)ccc1F [ISAVUCONAZOLE],MIC50,[1],0.06 mg/L
same,MIC90,[1],0.125 mg/L
same,MIC50,[2],1 mg/L
same,MIC90,[2],4 mg/L
same,MIC50,[3],0.125 mg/L
same,MIC90,[3],1 mg/L
same,MIC50,[4],0.06 mg/L
same,MIC90,[4],0.5 mg/L
same,MIC50,[5],0.06 mg/L
same,MIC90,[5],0.125 mg/L
same,MIC50,[6],0.06 mg/L
same,MIC90,[6],0.125 mg/L
same,MIC50,[7],0.06 mg/L
same,MIC90,[7],0.5 mg/L
same,MIC50,[8],0.06 mg/L
same,MIC90,[8],0.5 mg/L
same,MIC50,[9],0.06 mg/L
same,MIC90,[9],0.5 mg/L
same,MIC50,[10],0.06 mg/L
same,MIC90,[10],0.125 mg/L
same,MIC50,[11],0.03 mg/L
same,MIC90,[11],0.5 mg/L
same,MIC50,[12],0.06 mg/L
same,MIC90,[12],0.5 mg/L
same,MIC50,[13],0.06 mg/L
same,MIC90,[13],0.5 mg/L
same,MIC50,[14],0.125 mg/L
same,MIC90,[14],1 mg/L
same,MIC50,[15],1 mg/L
same,MIC90,[15],4 mg/L
same,MIC50,[16],0.06 mg/L
same,MIC90,[16],0.5 mg/L
same,MIC50,[17],0.06 mg/L
same,MIC90,[17],0.125 mg/L
same,MIC50,[18],0.06 mg/L
same,MIC90,[18],0.5 mg/L
same,MIC50,[19],0.06 mg/L
same,MIC90,[19],0.5 mg/L
same,MIC50,[20],0.125 mg/L
same,MIC90,[20],0.5 mg/L
same,MIC50,[21],0.5 mg/L
same,MIC90,[21],2 mg/L
same,MIC50,[22],0.06 mg/L
same,MIC90,[22],0.125 mg/L
same,MIC50,[23],0.03 mg/L
same,MIC90,[23],0.5 mg/L
same,MIC50,[24],0.5 mg/L
same,MIC90,[24],2 mg/L
same,MIC50,[25],0.06 mg/L
same,MIC90,[25],0.5 mg/L
CC[C@@H]([C@H](C)O)n1ncn(-c2ccc(N3CCN(c4ccc(OC[C@@H]5CO[C@@](Cn6cncn6)(c6ccc(F)cc6F)C5)cc4)CC3)cc2)c1=O [POSACONAZOLE],MIC50,[1],0.125 mg/L
same,MIC90,[1],0.5 mg/L
same,MIC,[2],> 16 mg/L
same,MIC50,[2],> 16 mg/L
same,MIC90,[2],> 16 mg/L
same,MIC50,[3],0.06 mg/L
same,MIC90,[3],0.5 mg/L
same,MIC50,[4],0.125 mg/L
same,MIC90,[4],0.25 mg/L
same,MIC50,[5],0.125 mg/L
same,MIC90,[5],0.5 mg/L
same,MIC50,[6],0.125 mg/L
same,MIC90,[6],0.5 mg/L
same,MIC50,[7],0.125 mg/L
same,MIC90,[7],0.25 mg/L
same,MIC50,[8],0.125 mg/L
same,MIC90,[8],0.25 mg/L
same,MIC50,[9],0.125 mg/L
same,MIC90,[9],0.25 mg/L
same,MIC50,[10],0.125 mg/L
same,MIC90,[10],0.5 mg/L
same,MIC50,[11],1 mg/L
same,MIC90,[11],2 mg/L
same,MIC50,[12],0.125 mg/L
same,MIC90,[12],0.25 mg/L
same,MIC50,[13],0.125 mg/L
same,MIC90,[13],0.5 mg/L
same,MIC50,[14],0.06 mg/L
same,MIC90,[14],0.5 mg/L
same,MIC,[15],> 16 mg/L
same,MIC50,[15],> 16 mg/L
same,MIC90,[15],> 16 mg/L
same,MIC50,[16],0.125 mg/L
same,MIC90,[16],0.25 mg/L
same,MIC50,[17],0.125 mg/L
same,MIC90,[17],0.5 mg/L
same,MIC50,[18],0.125 mg/L
same,MIC90,[18],0.5 mg/L
same,MIC50,[19],0.125 mg/L
same,MIC90,[19],0.25 mg/L
same,MIC50,[20],2 mg/L
same,MIC90,[20],> 16 mg/L
same,MIC50,[21],1 mg/L
same,MIC90,[21],8 mg/L
same,MIC50,[22],0.125 mg/L
same,MIC90,[22],0.5 mg/L
same,MIC50,[23],1 mg/L
same,MIC90,[23],2 mg/L
same,MIC50,[24],1 mg/L
same,MIC90,[24],8 mg/L
same,MIC50,[25],0.125 mg/L
same,MIC90,[25],0.25 mg/L
C[C@@H](c1ncncc1F)[C@](O)(Cn1cncn1)c1ccc(F)cc1F [VORICONAZOLE],MIC50,[1],0.03 mg/L
same,MIC90,[1],0.125 mg/L
same,MIC50,[2],> 16 mg/L
same,MIC90,[2],> 16 mg/L
same,MIC50,[3],0.03 mg/L
same,MIC90,[3],0.06 mg/L
same,MIC50,[4],0.06 mg/L
same,MIC90,[4],0.25 mg/L
same,MIC50,[5],0.03 mg/L
same,MIC90,[5],0.125 mg/L
same,MIC50,[6],0.03 mg/L
same,MIC90,[6],0.125 mg/L
same,MIC50,[7],0.06 mg/L
same,MIC90,[7],0.25 mg/L
same,MIC50,[8],0.06 mg/L
same,MIC90,[8],0.25 mg/L
same,MIC50,[9],0.06 mg/L
same,MIC90,[9],0.25 mg/L
same,MIC50,[10],0.03 mg/L
same,MIC90,[10],0.125 mg/L
same,MIC50,[11],0.125 mg/L
same,MIC90,[11],0.25 mg/L
same,MIC50,[12],0.06 mg/L
same,MIC90,[12],0.25 mg/L
same,MIC50,[13],0.06 mg/L
same,MIC90,[13],0.25 mg/L
same,MIC50,[14],0.03 mg/L
same,MIC90,[14],0.06 mg/L
same,MIC50,[15],> 16 mg/L
same,MIC90,[15],> 16 mg/L
same,MIC50,[16],0.06 mg/L
same,MIC90,[16],0.25 mg/L
same,MIC50,[17],0.03 mg/L
same,MIC90,[17],0.125 mg/L
same,MIC50,[18],0.06 mg/L
same,MIC90,[18],0.25 mg/L
same,MIC50,[19],0.06 mg/L
same,MIC90,[19],0.25 mg/L
same,MIC50,[20],0.03 mg/L
same,MIC90,[20],0.125 mg/L
same,MIC50,[21],2 mg/L
same,MIC90,[21],8 mg/L
same,MIC50,[22],0.03 mg/L
same,MIC90,[22],0.125 mg/L
same,MIC50,[23],0.125 mg/L
same,MIC90,[23],0.25 mg/L
same,MIC50,[24],2 mg/L
same,MIC90,[24],8 mg/L
same,MIC50,[25],0.06 mg/L
same,MIC90,[25],0.25 mg/L
OC(Cn1cncn1)(Cn1cncn1)c1ccc(F)cc1F [FLUCONAZOLE],MIC50,[1],1 mg/L
same,MIC90,[1],4 mg/L
same,MIC,[2],> 128 mg/L
same,MIC50,[2],> 128 mg/L
same,MIC90,[2],> 128 mg/L
same,MIC50,[3],1 mg/L
same,MIC90,[3],4 mg/L
same,MIC50,[4],2 mg/L
same,MIC90,[4],8 mg/L
same,MIC50,[5],1 mg/L
same,MIC90,[5],4 mg/L
same,MIC50,[6],1 mg/L
same,MIC90,[6],4 mg/L
same,MIC50,[7],2 mg/L
same,MIC90,[7],8 mg/L
same,MIC50,[8],2 mg/L
same,MIC90,[8],8 mg/L
same,MIC50,[9],2 mg/L
same,MIC90,[9],8 mg/L
same,MIC50,[10],1 mg/L
same,MIC90,[10],4 mg/L
same,MIC50,[11],4 mg/L
same,MIC90,[11],16 mg/L
same,MIC50,[12],2 mg/L
same,MIC90,[12],8 mg/L
same,MIC50,[13],4 mg/L
same,MIC90,[13],16 mg/L
same,MIC50,[14],1 mg/L
same,MIC90,[14],4 mg/L
same,MIC,[15],> 128 mg/L
same,MIC50,[15],> 128 mg/L
same,MIC90,[15],> 128 mg/L
same,MIC50,[16],2 mg/L
same,MIC90,[16],8 mg/L
same,MIC50,[17],1 mg/L
same,MIC90,[17],4 mg/L
same,MIC50,[18],4 mg/L
same,MIC90,[18],16 mg/L
same,MIC50,[19],2 mg/L
same,MIC90,[19],8 mg/L
same,MIC50,[20],4 mg/L
same,MIC90,[20],64 mg/L
same,MIC,[21],> 128 mg/L
same,MIC50,[21],> 128 mg/L
same,MIC90,[21],> 128 mg/L
same,MIC50,[22],1 mg/L
same,MIC90,[22],4 mg/L
same,MIC50,[23],4 mg/L
same,MIC90,[23],16 mg/L
same,MIC,[24],> 128 mg/L
same,MIC50,[24],> 128 mg/L
same,MIC90,[24],> 128 mg/L
same,MIC50,[25],2 mg/L
same,MIC90,[25],8 mg/L
